Source: ChEMBL document CHEMBL1141349, “Cytochrome P3A4 inhibitors and other constituents of Fibraurea tinctoria” (J Nat Prod, 2007)

Target: Cytochrome P450 3A4 (Homo sapiens, UniProt P08684)
Experiment: Inhibition of human CYP3A4 expressed in Escherichia coli assessed as inhibition of nifedipine oxidation
Assay type: ADME
Summary of the method: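 Bicistronic human CYP3A4 expressed in E. coli DH5; bacterial membrane fractions (sonication, differential centrifugation) stored at -75 °C, P450 content by CO-difference spectroscopy. Nifedipine substrate with 100 pmol P450 per incubation, 37 °C shaking waterbath; pyridine metabolite quantified by HPLC.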

Sequence of Cytochrome P450 3A4 (P08684 whole entry): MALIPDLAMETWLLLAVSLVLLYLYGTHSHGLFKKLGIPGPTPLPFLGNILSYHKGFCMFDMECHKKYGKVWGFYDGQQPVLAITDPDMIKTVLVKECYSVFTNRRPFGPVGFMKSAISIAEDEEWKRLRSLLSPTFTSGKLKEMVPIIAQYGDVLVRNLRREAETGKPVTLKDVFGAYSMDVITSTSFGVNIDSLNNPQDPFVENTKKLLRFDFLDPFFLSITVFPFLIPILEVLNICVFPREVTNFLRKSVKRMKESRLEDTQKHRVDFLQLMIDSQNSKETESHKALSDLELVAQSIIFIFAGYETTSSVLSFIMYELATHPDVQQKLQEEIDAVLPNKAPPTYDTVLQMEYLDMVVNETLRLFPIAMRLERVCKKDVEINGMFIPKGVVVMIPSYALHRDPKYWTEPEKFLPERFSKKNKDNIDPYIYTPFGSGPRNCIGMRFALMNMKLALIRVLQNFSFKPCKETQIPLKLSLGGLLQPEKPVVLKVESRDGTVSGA

| Structure (SMILES) | IC50 |
| --- | --- |
| COc1cc2c(cc1O)-c1cc3ccc(O)c(OC)c3c[n+]1CC2 [STEPHARANINE] | > 2.5 µM |
| COc1cc2c(cc1OC)-c1cc3ccc(OC)c(OC)c3c[n+]1CC2 [PALMATINE CHLORIDE] | 0.9 µM |
| C[C@H](C[C@@H](O)[C@](C)(O)[C@H]1CC[C@@]2(O)C3=CC(=O)[C@@H]4C[C@@H](O)[C@@H](O)C[C@]4(C)[C@H]3CC[C@]12C)C(C)(C)O [MAKISTERONE A] | > 100 µM |
| C[C@@]12C[C@H](c3ccoc3)OC(=O)C1=CC[C@]1(C)[C@H]2[C@@H]2OC(=O)[C@@]1(O[C@@H]1O[C@H](CO)[C@@H](O)[C@H](O)[C@H]1O)[C@H]1O[C@@H]21 [FIBRAURINOSIDE] | > 100 µM |
| C[C@@]12[C@H]3CC=C[C@@]1(O[C@@H]1O[C@H](CO)[C@@H](O)[C@H](O)[C@H]1O)C(=O)O[C@@H]2C[C@]1(O)C(=O)O[C@H](c2ccoc2)C[C@@]31C [EPI-FIBRAURETINOSIDE A] | > 100 µM |
| C[C@@]12[C@H]3CC=C[C@]1(O[C@@H]1O[C@H](CO)[C@@H](O)[C@H](O)[C@H]1O)C(=O)O[C@@H]2C[C@]1(O)C(=O)O[C@H](c2ccoc2)C[C@@]31C [FIBRAURETINOSIDE A] | > 100 µM |
| COc1cc2c(cc1O)-c1cc3ccc(OC)c(OC)c3c[n+]1CC2 [COLUMBAMINE] | 30.6 µM |
| C[C@@]12C[C@H](c3ccoc3)OC(=O)C1=CC[C@]1(C)[C@H]2[C@H]2C=C[C@]1(O[C@@H]1O[C@H](CO)[C@@H](O)[C@H](O)[C@H]1O)C(=O)O2 [FIBLEUCINOSIDE] | > 100 µM |
| C[C@@]12C[C@H](c3ccoc3)OC(=O)[C@@H]1[C@@H](O)C[C@]1(C)[C@H]2[C@@H]2OC(=O)[C@@]1(O)[C@H]1O[C@@H]21 [FIBRAURETIN A] | > 100 µM |
| C[C@H](C[C@@H](O)[C@](C)(O)[C@H]1CC[C@@]2(O)C3=CC(=O)[C@@H]4C[C@@H](O[C@@H]5O[C@H](CO)[C@@H](O)[C@H](O)[C@H]5O)[C@@H](O)C[C@]4(C)[C@H]3CC[C@]12C)C(C)(C)O [FIBRAURECDYSIDE A] | > 100 µM |
| C[C@@]12C[C@H](c3ccoc3)OC(=O)[C@@H]1CC[C@@]1(CO[C@@H]3O[C@H](CO)[C@@H](O)[C@H](O)[C@H]3O)C(=O)C=CC[C@H]12 | > 100 µM |
